Experimental findings from ChEMBL document CHEMBL1155138, “Identification and characterization of a new metallo-beta-lactamase, IND-5, from a clinical isolate of Chryseobacterium indologenes” (Antimicrob Agents Chemother, 2007) are described below.

For assay [1], the system named is Escherichia coli. The assay can be described thus: Antimicrobial activity against Escherichia coli HB101 harboring pBC-SK plasmid assessed as drug level at which microbial resistance was observed by agar dilution method. The assay is classed as functional. In general terms: Agar dilution tests growth on a series of plates holding different concentrations.
Assay [2] has as its system Chryseobacterium indologenes. The experiment in a line: Activity of Chryseobacterium indologenes metallo-beta-lactamase IND-5 expressed in Escherichia coli BL21(DE3) assessed as substrate hydrolysis. In a few lines:
(§1)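 Purified IND-5 came from E. coli BL21(DE3)/pET-IND-5, induced with 1 mM IPTG for 2 h at 20°C. It was purified by Mono Q then Mono P chromatography in buffers with 50 μM ZnSO4. Substrate hydrolysis was measured under initial-rate conditions in 30 mM sodium cacodylate pH 6.5 plus 50 μM ZnSO4. Km and kcat came from Hanes linearization and are means of three measurements.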

Assay [3] deals with Chryseobacterium indologenes. The assay can be described thus: Antimicrobial activity against Chryseobacterium indologenes NF16 isolate assessed as drug level at which microbial resistance was observed by agar dilution method. The assay is classed as functional. In a few lines:
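Agar dilution per CLSI guidelines, inoculum 5 × 10^5 CFU per spot; E. coli ATCC 25922 run as quality-control strain.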

In assay [4] the test system is Escherichia coli. The assay can be described thus: Antimicrobial activity against Escherichia coli HB101 harboring pBC-IND-5 plasmid containing metallo-beta-lactamase IND5 assessed as drug level at which microbial resistance was observed by agar dilution method. Format: functional.
Assay [5] relates to Chryseobacterium indologenes. The experiment in a line: Ratio of Kcat to Km of Chryseobacterium indologenes metallo-beta-lactamase IND-5 expressed in Escherichia coli BL21(DE3) assessed as substrate hydrolysis relative to control. Also noted: scale not given: the % may be the effect or the level left.
The test system of assay [6] is Chryseobacterium indologenes. The experiment in a line: Ratio of Kcat to Km of Chryseobacterium indologenes metallo-beta-lactamase IND-5 expressed in Escherichia coli BL21(DE3) assessed as substrate hydrolysis. In a few lines:
as §1

Assay [7] is described as follows: Inhibition of Chryseobacterium indologenes metallo-beta-lactamase IND-5 expressed in Escherichia coli BL21(DE3) using nitrocefin reporter substrate. The procedure, abridged: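 Purified IND-5 at 0.1 μM was incubated for 15 min at 30°C with increasing concentrations of zinc chelator.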

Activity calls are given as the source filed them. The rule behind the calls is not given here. Bounds are passed on as bounds.

In general, Km refers to the concentration of substrate that gives half-maximal velocity. What is called kcat is the maximal rate divided by the concentration of active sites. The term kcat/Km denotes the second-order rate constant that governs catalysis at low substrate concentration. For orientation: Ki means the dissociation constant of the complex between target and ligand, obtained from inhibition or displacement.

As to `CO/N=C(\C(=O)N[C@@H]1C(=O)N2C(C(=O)[O-])=C(C[N+]3(C)CCCC3)CS[C@H]12)c1csc(N)n1`, the Activity with Escherichia coli [1] was less than 0.125 µg/mL; in assay [3], 0.5 µg/mL; in the assay on Escherichia coli [4], 0.5 µg/mL. Moreover, the result in assay [2] was inactive.

Consider `CC1(C)S[C@@H]2[C@H](NC(=O)C(C(=O)O)c3ccccc3)C(=O)N2[C@H]1C(=O)O` (stereo partly specified), for which the Activity in assay [5] was 6.3%. Moreover, in assay [2], the Michaelis constant (Km) was 320 µM and the kcat came out at 17 s⁻¹. Besides, the catalytic efficiency (kcat/Km) in assay [6] turned out to be 53000 M⁻¹ s⁻¹.

In the case of `CC1(C)S[C@@H]2[C@H](NC(=O)Cc3ccccc3)C(=O)N2[C@H]1C(=O)O`, the Activity in assay [5] is 100%. For the same compound, in assay [2], the Km is 13 µM and the catalytic constant (kcat) was found to be 10.9 s⁻¹. Also, the specificity constant (kcat/Km) in assay [6] worked out at 840000 M⁻¹ s⁻¹.

For `CC1(C)S[C@@H]2[C@H](NC(=O)[C@H](N)c3ccccc3)C(=O)N2[C@H]1C(=O)O`, the Activity in assay [5] was 8.2%. Further, in assay [2], the Km was 150 µM and the kcat was 10.3 s⁻¹. Besides, the kcat/Km in assay [6] amounted to 69000 M⁻¹ s⁻¹.

As to `CC1(C)[C@H](C(=O)O)N2C(=O)C[C@H]2S1(=O)=O`, the Activity in assay [5] is 0.3%. For the same compound, in assay [2], the Km came out at 1300 µM and the catalytic constant (kcat) came to 3.3 s⁻¹. In addition, the specificity constant (kcat/Km) in assay [6] was 2500 M⁻¹ s⁻¹.

Regarding `CO[C@@]1(NC(=O)C(C(=O)O)c2ccc(O)cc2)C(=O)N2C(C(=O)O)=C(CSc3nnnn3C)CO[C@@H]21` (stereo partly specified), the result in assay [2] was inactive.

Regarding `C[C@]1(Cn2ccnn2)[C@H](C(=O)O)N2C(=O)C[C@H]2S1(=O)=O`, in assay [2], the result was inactive.

In the case of `O=C(Cc1cccs1)N[C@@H]1C(=O)N2C(C(=O)O)=C(/C=C/c3ccc([N+](=O)[O-])cc3[N+](=O)[O-])CS[C@H]12`, the Activity in assay [5] came to 65%. In addition, in assay [2], the Km came out at 8 µM and the turnover number (kcat) stood at 4.4 s⁻¹. The kcat/Km in assay [6] was determined as 550000 M⁻¹ s⁻¹.

With `CC1(C)S[C@@H]2[C@H](NC(=O)[C@H](N)c3ccc(O)cc3)C(=O)N2[C@H]1C(=O)O` [AMOXICILLIN], the Activity is 2 µg/mL in the assay with Escherichia coli [1], greater than 64 µg/mL in assay [3] and greater than 64 µg/mL in the assay on Escherichia coli [4].

Turning to `C[C@H]1[C@H](NC(=O)/C(=N\OC(C)(C)C(=O)O)c2csc(N)n2)C(=O)N1S(=O)(=O)O` [AZTREONAM], in assay [2], the outcome was inactive. The Activity in assay [3] amounted to 32 µg/mL.

As to `Cc1nnc(SCC2=C(C(=O)O)N3C(=O)[C@@H](NC(=O)Cn4cnnn4)[C@H]3SC2)s1` [CEFAZOLIN], the Activity in the assay with Escherichia coli [1] came out at 1 µg/mL; in assay [5], 2.1%; in assay [3], 64 µg/mL; in the assay with Escherichia coli [4] it was 64 µg/mL. In assay [2], the Michaelis-Menten constant (Km) is 25 µM. Also, the catalytic constant (kcat) in assay [2] stood at 0.46 s⁻¹. Further, in assay [6], the kcat/Km is 18000 M⁻¹ s⁻¹.

For `CO/N=C(\C(=O)N[C@@H]1C(=O)N2C(C(=O)O)=C(COC(C)=O)CS[C@H]12)c1csc(N)n1` [CEFOTAXIME], the Activity in assay [5] was 3.7%; in assay [3], 32 µg/mL; in the assay on Escherichia coli [4], 16 µg/mL. Further, the Km in assay [2] turned out to be 49 µM. Moreover, the kcat in assay [2] was 1.53 s⁻¹. Moreover, in assay [6], the kcat/Km came out at 31000 M⁻¹ s⁻¹.

With `CC(C)(O/N=C(\C(=O)N[C@@H]1C(=O)N2C(C(=O)[O-])=C(C[n+]3ccccc3)CS[C@H]12)c1csc(N)n1)C(=O)O` [CEFTAZIDIME], the values for the Activity (in the assay with Escherichia coli [1]; in assay [3]; in the assay with Escherichia coli [4]) were less than 0.5 µg/mL, 1 µg/mL and 0.5 µg/mL, respectively.

In turn, `O=C(O)c1cccc(C(=O)O)n1` [DIPICOLINIC ACID] yielded a Ki in assay [7] of 3 µM.

In turn, `O=C(O)CN(CCN(CC(=O)O)CC(=O)O)CC(=O)O` [EDETIC ACID] displayed an inhibition constant Ki in assay [7] of 815 µM.

On to `C[C@@H](O)[C@H]1C(=O)N2C(C(=O)O)=C(SCCNC=N)C[C@H]12` [IMIPENEM ANHYDROUS], for which the Activity with Escherichia coli [1] is 0.5 µg/mL; in assay [5], 2.8%; in assay [3], 32 µg/mL; with Escherichia coli [4] it was 1 µg/mL. Further, the Michaelis-Menten constant (Km) in assay [2] is 300 µM. The kcat in assay [2] worked out at 7.28 s⁻¹. Moreover, the kcat/Km in assay [6] amounted to 24000 M⁻¹ s⁻¹.

For the compound `C[C@@H](O)[C@H]1C(=O)N2C(C(=O)O)=C(S[C@@H]3CN[C@H](C(=O)N(C)C)C3)[C@H](C)[C@H]12` [MEROPENEM], the Activity with Escherichia coli [1] was less than 0.125 µg/mL; in assay [5] it was 1.8%; in assay [3], 16 µg/mL; with Escherichia coli [4], 1 µg/mL. In addition, the Km in assay [2] was found to be 280 µM. Moreover, the kcat in assay [2] was found to be 4.13 s⁻¹. In addition, the specificity constant (kcat/Km) in assay [6] came to 15000 M⁻¹ s⁻¹.

In the case of `c1cnc2c(c1)ccc1cccnc12` [PHENANTHROLINE], affinity in assay [7] was put at a Ki of 7.3 µM.

For `CCN1CCN(C(=O)N[C@@H](C(=O)N[C@@H]2C(=O)N3[C@@H]2SC(C)(C)[C@@H]3C(=O)O)c2ccccc2)C(=O)C1=O` [PIPERACILLIN], the Activity stood at 1 µg/mL in the assay on Escherichia coli [1], 4.6% in assay [5], 16 µg/mL in assay [3] and 32 µg/mL in the assay on Escherichia coli [4]. For the same compound, the Km in assay [2] was 375 µM. Further, in assay [2], the catalytic constant (kcat) was determined as 14.6 s⁻¹. Further, the kcat/Km in assay [6] is 39000 M⁻¹ s⁻¹.
